Source: PubChem BioAssay
The list is not random: actives were taken first. Their share in the collection is about 2.8%.
NPY-Y1 antag: blocks the human neuropeptide Y Y1 receptor; P25929; HEK293-CNG Y1 cells, membrane potential fluorescence; NPY at EC95, then isoproterenol; inhibition, % at 3.6 µM; 200,000 compounds, 1% hits;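 active = inhibition above the campaign mean inhibition of all tested compounds plus 3 SD, cut at about 20% in these data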;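 note: 0% = DMSO wells given NPY plus isoproterenol and 100% = isoproterenol alone without NPY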
Target sequence (P25929 whole entry, looked up): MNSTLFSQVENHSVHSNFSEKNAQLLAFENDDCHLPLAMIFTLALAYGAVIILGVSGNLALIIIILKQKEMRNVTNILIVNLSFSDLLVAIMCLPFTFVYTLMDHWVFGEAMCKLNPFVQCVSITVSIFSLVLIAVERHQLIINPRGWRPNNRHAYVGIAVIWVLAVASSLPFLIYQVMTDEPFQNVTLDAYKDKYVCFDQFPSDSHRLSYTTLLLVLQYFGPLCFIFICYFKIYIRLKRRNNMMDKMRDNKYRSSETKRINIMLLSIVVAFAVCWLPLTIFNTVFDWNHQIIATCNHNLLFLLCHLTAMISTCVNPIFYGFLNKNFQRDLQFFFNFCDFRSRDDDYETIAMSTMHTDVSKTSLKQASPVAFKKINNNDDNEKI
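material = HEK293 cells with Y1 receptor plus CNG channel | also added = NPY 25 nM then isoproterenol 1 µM plus Ro 20-1724 25 µM | schedule = dye 3 h, compound 60 min room temperature, stimulation 45 min | measured by = membrane potential fluorescence | benchmarks = high control isoproterenol alone, low control NPY with isoproterenol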
NPY Y2 blocker: NPY-Y2 (human) receptor antagonism | P49146 | NPY-Y2 expressing cells, antagonist mode | inhibition, % at 2.7 µM | 140,000 compounds, 0.99% hits | AID 793; in the data active = inhibition above about 17%;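 note: 0% = vehicle with agonist challenge and 100% = reference antagonist with challenge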
EP2 modulator: modulates human prostaglandin E2 receptor EP2 signaling; EP2-expressing cells, cAMP HTRF FRET, PGE2 co-stimulation; induction, % at 25 µM; 260,000 compounds, 0.83% hits; AID 940;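 active = compounds whose cAMP rise, as percent of the full-agonist control response, exceeds 60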;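 note: rat C6 glioma line stably carrying human EP2 under a CMV promoter; the protocol text gives 20 µM as final concentration; 100% = response of wells given 1 µM PGE2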
NPY1 pot ag: potentiators or agonists of human neuropeptide Y receptor Y1; P25929; AID 1304; activation, % at 3.6 µM; NPY-Y1 expressing cells, potentiator/agonist activation; 220,000 compounds, 0.37% hits; in the data active = activation above about 33%, passing the limit was not always enough;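 note: cells stimulated with NPY at EC10 then isoproterenol at EC100; 0% = low agonist plus stimulus and 100% = saturating agonist plus stimulus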
EP2 antag: EP2 receptor (human) inhibition | P43116 | C6 glioma cells expressing human EP2, cAMP TR-FRET; cells stimulated with saturating PGE2 | inhibition, % at 25 µM | 260,000 compounds, 0.52% hits;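 active = percent inhibition above 40 after rounding to a whole number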;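 note: rat C6 glioma host cells with rolipram phosphodiesterase inhibitor present; the protocol text gives 20 µM as final concentration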
NPY2 pot ag: human NPY-Y2 potentiation or agonism, primary screen; P49146; activation, % at 3.6 µM; AID 1359; cells expressing NPY-Y2, potentiator/agonist read-out; 220,000 compounds, 0.45% hits; in the data active = activation above about 27%;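 note: cells stimulated with NPY near EC25 plus isoproterenol at EC100; 0% = vehicle plus submaximal agonist and 100% = vehicle plus saturating agonist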
* = called active by the depositor; ! = a repeat was not active.

Screening CCCCCC(=O)Nc1cc(N(C)C)nc2ccccc12 returned NPY-Y1 antag 16, NPY Y2 blocker 6, NPY1 pot ag -10, EP2 antag 40* and NPY2 pot ag -12.
For CC(C)(C)N(NC(=O)c1ccccc1)C(=O)c1cccc(C(=O)N(NC(=O)c2ccccc2)C(C)(C)C)c1 the results were NPY-Y1 antag 41*, NPY Y2 blocker 20*, EP2 modulator 21, NPY1 pot ag -24, EP2 antag 13 and NPY2 pot ag -16.
Screening Cc1ccc2nc(N3CCNC3=O)c(C)cc2c1 returned EP2 modulator -3 and EP2 antag 5.
COC(=O)c1c(NC(=O)CSc2nnnn2-c2ccccc2)sc2c1CCC(C(C)(C)C)C2 (centres undefined) was read as NPY-Y1 antag 3, NPY Y2 blocker 1, EP2 modulator -1, NPY1 pot ag -10, EP2 antag 6 and NPY2 pot ag -4.
For Oc1ccc(-c2[nH]ncc2CN(Cc2cccc(F)c2)CC2CCCO2)cc1 (centres undefined) the results were EP2 modulator -15 and EP2 antag 1.
Screening O=C(c1cc2c(s1)-c1ccccc1OC2)N1CCCC1 returned NPY-Y1 antag 4, NPY Y2 blocker 4, EP2 modulator 3, NPY1 pot ag 42*, EP2 antag 5 and NPY2 pot ag 31*.
For COCCNCC(O)CON=C1c2ccccc2-c2ccccc21 (centres undefined) the results were NPY-Y1 antag -5, EP2 modulator -9, NPY1 pot ag 101*, EP2 antag 11 and NPY2 pot ag 92*.
Cc1nc(SCC(=O)Nc2ccccc2F)nc2c1CCCC2 was read as EP2 modulator 79* and EP2 antag 8.
`Cc1cc(C)n(Cc2ccc(Cl)cc2Cl)c(=O)c1S(=O)(=O)c1ccccc1` gave NPY-Y1 antag 14, NPY Y2 blocker 9, EP2 modulator 62*, NPY1 pot ag -33, EP2 antag 10 and NPY2 pot ag 5.
For Cn1c(=O)c2c(nc(N3CCCC3)n2CC(=O)c2ccccc2)n(C)c1=O the results were EP2 modulator -42 and EP2 antag 18.
Screening c1ccc2sc(SCN(C3CCCCC3)C3CCCCC3)nc2c1 returned EP2 modulator 21 and EP2 antag 43*.
`Cc1ccc2ccccc2c1NC(=O)CN1CCN(C(=O)c2ccco2)CC1` gave EP2 modulator 1 and EP2 antag 18.
C/C(=N\Nc1nc(N2CCCCC2)nc(N2CCOCC2)n1)c1ccccc1O was read as NPY-Y1 antag 3, EP2 modulator 64*, NPY1 pot ag -3, EP2 antag 10 and NPY2 pot ag -19.
Screening Cc1cc(C)c2[nH]c(=O)c(CN(Cc3ccc4c(c3)OCO4)Cc3nnnn3C3CCCC3)cc2c1 returned NPY-Y1 antag 10, NPY Y2 blocker 7, EP2 modulator 49, NPY1 pot ag -12, EP2 antag 25 and NPY2 pot ag -4.
Screening O=C(C1CCCN1S(=O)(=O)c1ccc(Cl)cc1)N1CCOCC1 (centres undefined) returned NPY-Y1 antag 2, NPY Y2 blocker 2, EP2 modulator -3, NPY1 pot ag -1, EP2 antag 8 and NPY2 pot ag 11.
Screening CCCCCCCCNC(C)C(O)c1ccc(SC(C)C)cc1 (centres undefined) returned NPY-Y1 antag -2, NPY Y2 blocker 5, EP2 modulator -23, NPY1 pot ag -3, EP2 antag 115*! and NPY2 pot ag 12.
O=C(COC(=O)c1ccc2c(c1)C(=O)N(Cc1ccncc1)C2=O)Nc1ccccc1[N+](=O)[O-] was read as NPY-Y1 antag -3, NPY Y2 blocker 1, EP2 modulator 16, NPY1 pot ag -8, EP2 antag 8 and NPY2 pot ag 4.
Screening COc1ccc(CN(Cc2cccn2C)S(=O)(=O)c2ccccc2)cc1 returned EP2 modulator 69*, NPY1 pot ag -4, EP2 antag 14 and NPY2 pot ag -2.
For S=c1[nH]nc(-c2cccs2)n1/N=C/c1cn(-c2ccccc2)nc1-c1cccs1 the results were EP2 modulator 86*, NPY1 pot ag 1, EP2 antag 7 and NPY2 pot ag 2.
For COC(=O)c1cn(Cc2cccc(C)c2)nn1 the results were NPY-Y1 antag -8, NPY Y2 blocker 0, EP2 modulator 6, NPY1 pot ag 3, EP2 antag 6 and NPY2 pot ag 14.
`CCOc1ccc2c(c1)C1C=CCC1C(c1ccc(F)cc1)N2` (centres undefined) gave EP2 modulator 24 and EP2 antag 9.
`CC(C)(C)OC(=O)N1CC=C2C(C#N)=C(N)C(C#N)(C#N)C(c3ccc4c(c3)OCO4)C2C1` (centres undefined) gave EP2 modulator 15 and EP2 antag 40*.
Screening O=C(c1nsc(Cl)c1Cl)N1CCCC(c2ncncc2-c2ccncc2)C1 (centres undefined) returned EP2 modulator -47.
Screening Nc1ccc(N(S(=O)(=O)c2ccccc2)S(=O)(=O)c2ccccc2)c(Cl)c1 returned EP2 modulator -15 and EP2 antag 44*.
CC1CC2(CCCCC2)Nc2c1ccc1ccccc21 (centres undefined) was read as NPY-Y1 antag 0, NPY Y2 blocker 2, EP2 modulator 63*, NPY1 pot ag 4, EP2 antag 16 and NPY2 pot ag 11.
`O=C(c1nsc(Cl)c1Cl)N1CCCC(c2[nH]ncc2-c2ccncc2)C1` (centres undefined) gave EP2 modulator -4 and EP2 antag 5.
`CC(C)C[C@H](NC(=O)c1nc[nH]c1C(=O)NCCCCCNC(=O)OC(C)(C)C)C(=O)OCc1ccccc1` gave NPY-Y1 antag -13, EP2 modulator -13, NPY1 pot ag 39*, EP2 antag 12 and NPY2 pot ag 36*.
Screening Cc1ccc(C(C)C(=O)NCCn2nc(-c3ccco3)ccc2=O)cc1 (centres undefined) returned EP2 modulator -35 and EP2 antag 4.
For O=C(Cc1cccs1)N(Cc1ccco1)C1(C(=O)NC2CCCCC2)CCCCC1 the results were NPY-Y1 antag 50*, NPY Y2 blocker 30*, EP2 modulator 59, NPY1 pot ag 9, EP2 antag 4 and NPY2 pot ag -11.
Screening O=C1c2ccccc2-c2ccc(N(Cc3ccc(Br)cc3)Cc3ccc(Br)cc3)cc21 returned EP2 modulator 18 and EP2 antag 47*.
Screening Cc1ccc(NC2=C/C(=N\S(=O)(=O)c3cccs3)c3ccccc3C2=O)c(C)c1 returned NPY-Y1 antag -15, NPY Y2 blocker -9, EP2 modulator -36, NPY1 pot ag 48*, EP2 antag 44* and NPY2 pot ag 62*.
Cc1ccc2oc(C(=O)NCc3ccc4c(c3)OCO4)c(C)c2c1 was read as NPY-Y1 antag 3, NPY Y2 blocker 15, EP2 modulator -22, NPY1 pot ag -20, EP2 antag 7 and NPY2 pot ag -20.
